Laboratory results reported in ChEMBL document CHEMBL1811809, “Design, synthesis and in vitro drug release investigation of new potential 5-FU prodrugs” (Eur J Med Chem, 2011).

Assays:
[1] = test system: PA-1; assay: Antiproliferative activity against human PA1 cells after 48 hrs by resazurin reduction test; assay type: functional, cell-based; settings: PA-1, 48 h
Method in brief: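 MCF 7 and PA 1 cells were kept as monolayers in MEM with 10% fetal calf serum, 1 mM pyruvate, vitamins, non-essential amino acids and gentamicin, at 37 °C and 5% CO₂. Cells were seeded at 5 × 10³ per well, left 16 h, then exposed continuously for 48 h; DMSO was 0.5% (v/v). Resazurin in serum- and phenol red-free MEM was added for 1 h at 37 °C, fluorescence read at ex 530/em 590 nm, and IC₅₀ taken from blank-corrected percent-of-control curves.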

[2] = Antiproliferative activity against human fibroblasts after 48 hrs by resazurin reduction test; assay type: cell-based; settings: Fibroblast
[3] = test system: MCF7; assay: Antiproliferative activity against human MCF7 cells after 48 hrs by resazurin reduction test; assay type: functional, cell-based; settings: MCF7, 48 h
Method in brief: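 MCF 7 and PA 1 cells were kept as monolayers in MEM with 10% fetal calf serum, 1 mM pyruvate, vitamins, non-essential amino acids and gentamicin, at 37 °C and 5% CO₂. Cells were seeded at 5 × 10³ per well, left 16 h, then exposed continuously for 48 h; DMSO was 0.5% (v/v).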

[4] = Stability of the compound assessed as degradation half life in presence of plasma at 37 degC by HPLC analysis; assay type: ADME, cell-free
Method in brief: (§1)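 Each compound came from a 10 mM stock in methanol or methanol/acetonitrile 85:15, diluted 1:10 into PBS, MEM or human plasma and held at 37 ± 2 °C. Aliquots taken over time were quenched with equal-volume 10 mM ammonium formate pH 3, centrifuged, filtered, diluted 3:10 and run on gradient HPLC-UV (ammonium formate pH 3/acetonitrile; 264/258 nm). Half-lives came from log concentration versus time plots, usually in triplicate.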

[5] = Stability of the compound in PBS buffer assessed as degradation half life at 37 degC by HPLC analysis; assay type: physicochemical; method in brief: as §1
[6] = Stability of the compound in MEM assessed as degradation half life at 37 degC by HPLC analysis; assay type: physicochemical; method in brief: as §1

**Q.** For `O=c1[nH]cc(F)c(=O)[nH]1` [FLUOROURACIL], which IC50 [1] is on record?
**A.** 5 µM

**Q.** And the IC50 [2]?
**A.** 11 µM

**Q.** For `CC(=O)OC[C@H]1O[C@@H](Oc2ccc(N(C)C(=O)n3cc(F)c(=O)[nH]c3=O)cc2)[C@H](F)[C@@H](OC(C)=O)[C@@H]1OC(C)=O`, which IC50 [1] is on record?
**A.** > 50 µM

**Q.** What about the IC50 [3] of the same compound?
**A.** > 50 µM

**Q.** What about the IC50 [2] of the same compound?
**A.** > 50 µM

**Q.** What does the source list for `CC(=O)OC[C@H]1O[C@@H](NC(=O)CCCCCNC(=O)n2cc(F)c(=O)[nH]c2=O)[C@H](F)[C@@H](OC(C)=O)[C@@H]1OC(C)=O`?
**A.** half-life [4]: 17 min; half-life [5]: 11 min; half-life [6]: 8 min; IC50 [1]: 4 µM; IC50 [3]: 8.1 µM; IC50 [2]: 5 µM

**Q.** Which half-life [4] does the source give for `CC(=O)OC[C@H]1O[C@@H](NC(=O)CCCNC(=O)n2cc(F)c(=O)[nH]c2=O)[C@H](F)[C@@H](OC(C)=O)[C@@H]1OC(C)=O` here?
**A.** 10 min

**Q.** And the half-life [5]?
**A.** 8 min

**Q.** And the half-life [6]?
**A.** 6 min

**Q.** And the IC50 [1]?
**A.** 6 µM

**Q.** What about the IC50 [3] of the same compound?
**A.** 23 µM

**Q.** And the IC50 [2]?
**A.** 15 µM

**Q.** For `CC(=O)OC[C@H]1O[C@@H](NC(=O)CCCN(C)C(=O)n2cc(F)c(=O)[nH]c2=O)[C@H](F)[C@@H](OC(C)=O)[C@@H]1OC(C)=O`, which IC50 [1] is on record?
**A.** > 50 µM

**Q.** What about the IC50 [3] of the same compound?
**A.** > 50 µM

**Q.** And the IC50 [2]?
**A.** > 50 µM

**Q.** With `CC(=O)OC[C@H]1O[C@@H](NC(=O)Cn2cc(F)c(=O)[nH]c2=O)[C@H](F)[C@@H](OC(C)=O)[C@@H]1OC(C)=O` as the compound, how does the IC50 [1] read?
**A.** > 50 µM

**Q.** What about the IC50 [3] of the same compound?
**A.** > 50 µM

**Q.** What about the IC50 [2] of the same compound?
**A.** > 50 µM

**Q.** Which results are given for `CC(=O)OC[C@H]1O[C@@H](n2cc(F)c(=O)[nH]c2=O)[C@H](F)[C@@H](OC(C)=O)[C@@H]1OC(C)=O`?
**A.** IC50 [1]: > 50 µM; IC50 [3]: > 50 µM; IC50 [2]: > 50 µM

**Q.** With `CC(=O)OC[C@H]1O[C@@H](NC(=O)CNC(=O)n2cc(F)c(=O)[nH]c2=O)[C@H](F)[C@@H](OC(C)=O)[C@@H]1OC(C)=O` as the compound, how does the half-life [4] read?
**A.** 6 min

**Q.** And the half-life [5]?
**A.** 3 min

**Q.** What about the half-life [6] of the same compound?
**A.** 2 min

**Q.** And the IC50 [1]?
**A.** 3 µM

**Q.** And the IC50 [3]?
**A.** 11 µM

**Q.** And the IC50 [2]?
**A.** 6.4 µM
